We go through two substances from PMC4197414 (Scientific Reports, 2014).

A short description of data set [1]: Transmission electron microscopy. It counts as physicochemical. Conditions: TEM, PBS; for morphology after self-assembly: pH = 7.4, above CMC, samples prepared at 25°C, uranyl acetate stain. An outline of the steps: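 Samples were prepared in PBS at 25°C and applied to carbon-coated copper grids. Excess liquid was blotted with filter paper, and samples were negatively stained with uranyl acetate. Grids were dried overnight in a desiccator and imaged at 200 kV.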

Data set [2] relates to C-LytA (C-terminal moiety of the pneumococcal cell-wall amidase LytA). The data set can be described thus: Isothermal titration calorimetry. Conditions: ITC; in words, as compared to Fmoc-K' itself. It counts as binding, Streptococcus pneumoniae. Put shortly: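 Recombinant C-LytA was expressed in E. coli BL21(DE3), induced with 0.3 mM IPTG at 16°C for 16–18 h, purified on Q Sepharose, eluted with 2% choline, and dialysed into PBS to remove choline. It was a dimer by gel filtration and ultracentrifugation. ITC was run in PBS at 16°C with ligand at pH 7.4, both solutions degassed by centrifugation. Ligand was titrated into the protein cell (0.4 μL, then 19 × 2 μL injections, 120 s apart, stirred at 1000 rpm). Ka came from a one- or two-site binding fit.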
A general note: ITC needs no label: the signal is the heat of the interaction.

Where [3] appears, read: pH = 7.4, 1.25 mmol/L, 1.08 wt% (Figure 2 legend).

Non-standard residues stand in square brackets, D forms with d. Nap = naphthalene (naphthaline) capping group; Lys(Me3) = C[N+](C)(C)CCCC[C@H](N)C(=O)O; Ada = adamantane cap

For the substance “AdaGFFYKKK'-NH2 (Ada-GFFYKK[Lys(Me3)]-NH2) [Compound 1]”, the “average diameter of nanoparticles” value in data set [1] (pH = 7.4, 1.09 wt%) is “around 153 nm”. The morphology after self-assembly result in data set [1] is “nanoparticle morphology”. In addition, the “association constant (Ka) with C-LytA compared to Fmoc-K'” value in data set [2] is on record as “far higher association constant”.
As to “NapGFFYKKK'-NH2 (Nap-GFFYKK[Lys(Me3)]-NH2) [Compound 2]”, the morphology after self-assembly result in data set [1] was “uniform nanofibers”. Besides, in data set [1] (setting [3]), the length of nanofibers result is “several microns” and the width of nanofibers result is recorded as “around 75 nm”. For the same substance, the “association constant (Ka) with C-LytA compared to Fmoc-K'” value in data set [2] was “far higher association constant”.
